Assay outcomes from PubChem BioAssay.
CHRM5 PAM: human M5 muscarinic receptor positive allosteric modulators, primary screen, CHO-K1 cells, Fluo-8 calcium fluorescence; Muscarinic acetylcholine receptor M5 (Homo sapiens), P08912; CHO-K1 hM5, ACh EC20 PAM; 0% = ACh EC20, 100% = ACh EC100; activation, % at 3 µM; hit rate 0.3% among 360,000;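 active means activation above the run cutoff, the mean activation of all test compounds plus 3 SD, cut at about 18% in these data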
Target sequence (P08912 whole entry, looked up): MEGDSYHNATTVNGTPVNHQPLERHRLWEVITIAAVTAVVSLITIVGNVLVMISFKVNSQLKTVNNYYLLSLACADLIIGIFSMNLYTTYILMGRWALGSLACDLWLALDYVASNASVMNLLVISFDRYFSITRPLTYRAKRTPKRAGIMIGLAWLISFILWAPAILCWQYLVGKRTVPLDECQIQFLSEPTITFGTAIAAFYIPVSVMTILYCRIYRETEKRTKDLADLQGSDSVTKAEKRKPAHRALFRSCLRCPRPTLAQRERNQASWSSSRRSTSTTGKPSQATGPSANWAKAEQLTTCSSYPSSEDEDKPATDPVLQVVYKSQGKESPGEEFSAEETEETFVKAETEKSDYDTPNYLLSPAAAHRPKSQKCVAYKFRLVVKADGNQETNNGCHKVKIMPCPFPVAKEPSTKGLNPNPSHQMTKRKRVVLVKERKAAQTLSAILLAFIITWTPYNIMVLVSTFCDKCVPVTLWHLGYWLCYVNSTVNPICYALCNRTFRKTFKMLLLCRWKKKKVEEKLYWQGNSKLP
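Measured by: Fluo-8 calcium fluorescence; material: human M5 receptor in CHO-K1 cells; schedule: Post-acetylcholine fluorescence recording 140 s; benchmarks: low control EC20 acetylcholine (0%), high control EC100 acetylcholine (100%); read-out: Max/basal fluorescence ratio as % of EC20–EC100 ACh window; compound: single dose, 3 µM nominal final test concentration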
M4 antag: human M4 muscarinic receptor antagonists, primary screen, CHO cells, Fluo-8 calcium fluorescence. inhibition, % at 3 µM. CHO-hM4 cells, ACh EC80. hit rate 0.73% among 360,000. Muscarinic acetylcholine receptor M4 (Homo sapiens), P08173;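 active means inhibition above its plate's cutoff, the mean inhibition of sample wells plus 3 SD, cut at about 27% in these data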;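 further: 0% = acetylcholine EC80 with DMSO and 100% = DMSO without agonist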
CHRM5 agonist: human M5 muscarinic receptor agonists, primary screen, CHO-K1 cells, Fluo-8 calcium fluorescence; activation, % at 3 µM; CHO-K1 hM5 cells; 0% DMSO wells, 100% maximal acetylcholine response; Muscarinic acetylcholine receptor M5 (Homo sapiens), P08912; hit rate 0.19% among 360,000; AID 624037, 2012;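 active means activation above the run's mean over test compounds plus 3 SD, cut at about 23% in these data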;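 further: signal is peak over basal fluorescence ratio across the kinetic read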
CHRM4 PAM: human M4 muscarinic receptor positive allosteric modulators, primary screen, CHO-K1 cells, Fluo-8 calcium fluorescence | CHO-K1 hM4/Gqi5, ACh EC20; 0% = ACh EC20, 100% = maximal ACh | activation, % at 3 µM | hit rate 0.4% among 360,000 | AID 624126, 2012;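 active means activation above its plate's cutoff, the mean activation of sample wells plus 3 SD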
CHRM5 antagonist: human M5 muscarinic receptor antagonists, primary screen, CHO cells, Fluo-8 calcium fluorescence; inhibition, % at 3 µM; CHO-hM5 cells, ACh EC80; Muscarinic acetylcholine receptor M5 (Homo sapiens), P08912; hit rate 0.59% among 360,000; AID 624040, 2012;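 active means inhibition above a per-plate cutoff, the mean of that plate's test compounds plus 3 SD, cut at about 27% in these data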;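 further: 0% = acetylcholine EC80 with DMSO and 100% = DMSO without agonist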
M4 ag: human M4 muscarinic receptor agonists, primary screen, CHO-K1 cells, Fluo-8 calcium fluorescence. CHO-K1 hM4/Gqi5; vehicle 0%, full acetylcholine response 100%. Muscarinic acetylcholine receptor M4 (Homo sapiens), P08173. hit rate 0.14% among 360,000. AID 624127, 2012. activation, % at 3 µM;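 active means activation above the run mean over all test wells plus 3 SD, cut at about 32% in these data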;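 further: peak over basal fluorescence ratio per well then scaled between controls; 0% = DMSO wells and 100% = acetylcholine at EC100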
An asterisk follows results filed as active. Sampled rows, rich in hits. Any-hit rate of the full collection: about 1.8%.

SMILES	CHRM5 PAM	M4 antag	CHRM5 agonist	CHRM4 PAM	CHRM5 antagonist	M4 ag
Cc1ccccc1-[n+]1c(-c2ccccc2)cc(-c2ccccc2)cc1-c1ccccc1	-40.1	78.3*	-9.4	-15.2	41.5*	8.0
COC(=O)C1=C(c2cccc(OC)c2OC)C[C@@H]2CC[C@H]1N2C(=O)N1CCOCC1	3.4	-0.9	2.4	11.6	3.8	3.4
O=C1/C(=C\c2cccnc2)N2CCC1CC2	0.5	-2.3	-3.7	-6.5	11.2	0.9
CN(Cc1cccc(-c2ccncc2)c1)C(=O)Oc1ccccc1Cl	-22.9	14.2	2.7	-10.6	8.1	20.1
COC(=O)C1=C(c2cccc(OC)c2OC)C[C@@H]2CC[C@H]1N2C(=O)NC1CCCCC1	7.7	-9.3	-3.9	1.8	-4.3	0.5
CCOC(=O)c1ccc(NC(=O)N2CC3CC(C2)c2cccc(=O)n2C3)cc1 (stereo not drawn)	2.0	3.1	-2.3	-2.8	5.2	0.9
Cc1ccc(-c2cc(-c3ccccc3)cc(-c3ccccc3)[n+]2-c2ccc(C(=O)O)cc2)cc1	-0.9	17.3	1.0	24.8*	4.5	1.5
Cc1cc(OCC(=O)NCc2ccncc2)c2c3c(c(=O)oc2c1)CCCC3	2.2	-9.2	-1.6	3.5	-1.2	3.0
CN(Cc1cccc(-c2ccncc2)c1)C(=O)Oc1ccccc1Cc1ccccc1	-22.1	36.6*	1.8	-15.4	43.5*	17.4
O=P(Oc1ccccc1)(Oc1ccccc1)N1CCN(c2ccc(F)cc2)CC1	-16.6	15.9	-2.8	-8.4	2.5	7.6
CCN1CCN(c2nc3c(c(=O)[nH]2)CCCC3)CC1	7.1	-1.3	1.7	25.9*	-6.8	-0.1
O=C(O)c1cccc(NC(=O)N2C[C@H]3C[C@@H](C2)c2cccc(=O)n2C3)c1	-3.1	-15.6	0.1	8.1	5.0	1.8
O=C(/C=C/c1ccc(Br)cc1)NC(=S)N1C[C@H]2C[C@H](C1)c1cccc(=O)n1C2	-4.8	-16.8	1.1	8.6	6.1	0.2
CCN1CCN(c2cn[nH]c(=O)c2Cl)CC1	-1.4	2.8	-6.6	3.8	0.5	1.3
CCOC(=O)C1(CCOc2ccccc2)CCN(Cc2cccc(O)c2)CC1	-17.8	5.5	-6.8	-14.9	33.1*	10.4
CCOC(=O)C1(CCOc2ccccc2)CCN(C2Cc3ccccc3C2)CC1	-17.7	3.2	-6.6	-16.5	31.9*	2.5
Clc1ccc(-c2nc3ccc(Cl)cn3c2CN2CCCCC2)cc1	1.1	-9.5	-3.3	7.4	11.8	-0.5
Nc1ccccc1-[n+]1c(-c2ccccc2)cc(-c2ccccc2)cc1-c1ccccc1	-12.4	22.5	-19.6	-22.0	5.2	-0.4
[O-]c1ccccc1-[n+]1c(-c2ccccc2)cc(-c2ccccc2)cc1-c1ccccc1	-9.5	17.0	-12.0	-9.2	8.1	3.9
C[C@]12CCC3C(CC[C@H]4C[C@@H](O)CC[C@]34C)[C@H]1C=CC2=O (stereo partly drawn)	0.9	-16.0	0.0	15.0*	3.7	1.8
CN1C2CCC1CC(OC(c1ccccc1)c1ccccc1N)C2 (stereo not drawn)	-18.6	100.3*	-0.9	-18.7	99.5*	0.1
CCCOC(=O)c1ccc(-[n+]2c(-c3ccccc3)cc(-c3ccccc3)cc2-c2ccccc2)cc1	-41.0	45.9*	-8.3	-14.1	31.5*	5.0
COC(=O)C1=C(c2ccc(F)cc2OCc2ccccc2)C[C@@H]2CC[C@H]1N2C(=O)N1CCOCC1	-5.6	9.5	0.2	-2.5	11.0	0.1
Cc1c(C(=O)Nc2ccccc2)c2cc(O)ccc2n1Cc1ccccc1	2.2	-4.0	0.5	-5.1	1.7	2.1
CN1CCN(c2ccc([N+](=O)[O-])c(Sc3ccccn3)c2)CC1	28.3*	-14.2	-15.5	23.6	-13.2	0.7
SMILES	CHRM5 PAM	M4 antag	CHRM5 agonist	CHRM4 PAM	CHRM5 antagonist	M4 ag
COc1ccc(-c2cc(-c3ccccc3)[n+](C)c(-c3ccccc3)c2)cc1	-9.7	10.4	-9.9	-7.8	22.9	0.5
O=S(=O)(c1ccc(Cl)cc1)N1Cc2ccccc2-n2nncc2C1	-6.0	-12.5	4.0	2.0	1.7	4.5
Brc1ccc(-[n+]2c(-c3ccccc3)cc(-c3ccccc3)cc2-c2ccccc2)cc1	-40.6	40.3*	-9.1	-12.2	25.1	1.5
COc1ccc(-c2nn(CCC#N)cc2C(=O)NCc2ccccc2)cc1OC	3.9	-2.6	-5.5	4.7	19.0	1.9
Cc1ccc(-c2cc(-c3ccc(C)cc3)[n+](-c3ccc(C(=O)O)cc3)c(-c3ccc(C)cc3)c2)cc1	6.9	-10.7	-2.2	3.2	7.1	-0.1
CSCCC(NC(=O)CCC(=O)OC1CC[C@H]2[C@@H]3CC[C@H]4CC(=O)CC[C@]4(C)[C@H]3CC[C@]12C)C(=O)O (stereo partly drawn)	3.8	-2.8	-5.8	-5.8	-1.6	-0.4
C[n+]1c(-c2ccccc2)cc(CCCCc2cc(-c3ccccc3)[n+](C)c(-c3ccccc3)c2)cc1-c1ccccc1	-22.9	46.5*	-16.3	-21.1	19.8	0.5
C=CCN=C(SCC(=O)c1ccc(Cl)cc1)c1c(O)n(C)c(=O)n(C)c1=O	-4.8	21.5	-4.2	12.1	13.6	11.7
C(=NC12CN3CN(CN(C3)C1)C2)c1cccnc1	14.2	3.4	-0.3	19.3*	-2.9	0.7
CCOC(=O)C1(CCc2ccccc2)CCN(Cc2cccc3cnccc23)CC1	-20.0	10.7	-10.3	-22.2	80.8*	1.0
C[C@]12CCC3[C@@H](CC[C@@H]4C[C@H](O)CC[C@]34C)[C@@H]1CCC2=O (stereo partly drawn)	-1.5	8.3	0.6	-0.3	-1.3	2.8
CCOC(=O)C1(CCOc2ccccc2)CCN(C(C)CSC)CC1 (stereo not drawn)	-16.4	6.8	-7.8	-10.9	12.5	1.6
COc1ccc(-[n+]2c(-c3ccccc3)cc(-c3ccc(C)cc3)cc2-c2ccccc2)cc1	-33.9	81.6*	-24.4	-19.8	80.8*	6.9
Oc1ccccc1-[n+]1c(-c2ccccc2)cc(-c2ccccc2)cc1-c1ccccc1	-12.7	27.6*	-11.3	-18.2	11.4	2.6
C[C@]12CC[C@H](O)C[C@@H]1CC[C@@H]1[C@@H]2CC[C@]2(C)C(=O)CC[C@@H]12	-18.3	-13.2	48.0*	-9.2	0.0	20.3
